Type in all cases: functional
For assay [1], the species on record is Mus musculus. Put plainly: Sedative activity in mice.
Assay [2] is filed under the species Mus musculus. Description: Sedative activity relative with respect to clozapine.
The species entered for assay [3] is Mus musculus. Description: Anticholinergic activity relative with respect to clozapine.
The species entered for a further assay is Oryctolagus cuniculus. Description: Compound was tested for the muscle-relaxing activity in rabbits. The gist of the method: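 Muscle electrical activity during contraction was recorded and pulses were counted. A 5 s extension was repeated every 1 min. Once pulse counts were constant (control value), the substance was given iv, and post-dose pulses were related to that value. Four to six animals were used per dose. ED50 was the dose halving muscle activity from the initial value.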

Assay [4] is filed under the species Rattus norvegicus. Put plainly: Compound was tested or the anti-tryptamine activity in rats. The gist of the method: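 Rats were challenged with tryptamine hydrochloride (16 mg/kg iv), with test substances given ip 30 min beforehand. Activity was scored as absence of clonic front paw movements over a 5 min observation after tryptamine. ED50 was the dose preventing the symptom in half the animals, determined by Probit analysis.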

The species entered for assay [5] is Rattus norvegicus. Description: Compound was tested or the anti-tryptamine activity in rats relative with respect to clozapine. The gist of the method: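 Rats dosed ip 30 min before tryptamine hydrochloride 16 mg/kg iv. Effect means front paw clonic movements absent over 5 min observation after tryptamine. ED50 is the dose preventing the symptom in half the animals (Probit analysis); relative activity referenced to clozapine.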

The species entered for assay [6] is Mus musculus. Put plainly: Anticholinergic activity in mice. The gist of the method: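 Groups of 10 female NMRI mice received a lethal dose of physostigmine (0.825 mg/kg sc). Test substances were given orally 30 min before the physostigmine.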
Assay [7] is filed under the species Rattus norvegicus. Put plainly: Compound was tested for the apomorphine antagonistic activity in rats expressed as relative activity. The procedure, abridged: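 Female Sprague–Dawley rats, groups of four to six. Oral dosing 90 min before apomorphine 1.5 mg/kg sc. Jaw movements recorded via implanted electrodes (mandibulogram).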

A value given as a limit tells only on which side of the number the result lay.

Broadly, the ED50 is the dose at which the effect has come halfway, by size or by number of responders. A lower ED50 goes with an effect at a small dose.

Turning to `Cc1ccc2c(c1)N=C(N1CCN(C)CC1)c1ccccc1C2=CC#N`, the ED50 in the assay filed under Mus musculus [1] amounted to 0.8 mg/kg; in the assay listed under Oryctolagus cuniculus, 0.028 mg/kg; in the assay listed under Rattus norvegicus [4], 6 mg/kg. Also, the Relative activity in the assay listed under Mus musculus [2] came out at 5.9; in the assay filed under Mus musculus [3], 0.45; in the assay filed under Rattus norvegicus [5], 0.83.
`CN1CCN(C2=Nc3ccccc3/C(=C/C#N)c3ccccc32)CC1`: the Relative activity in the assay filed under Mus musculus [3] amounted to 0.81; in the assay filed under Rattus norvegicus [5], 0.06. Moreover, the values for the ED50 in the assay filed under Oryctolagus cuniculus and in the assay filed under Rattus norvegicus [4] were 0.046 mg/kg and 79 mg/kg, respectively.
Consider `Cc1ccc2c(c1)N=C(N1CCN(C)CC1)c1ccccc1/C2=C/C#N`, for which the results for the 50% effective dose (ED50) in the assay filed under Mus musculus [1], in the assay filed under Oryctolagus cuniculus and in the assay filed under Rattus norvegicus [4] were 33.6 mg/kg, 0.25 mg/kg and 51 mg/kg, respectively. Also, the Relative activity in the assay listed under Rattus norvegicus [5] came to 0.1.
In the case of `Cc1ccc2c(c1)N=C(N1CCN(C)CC1)c1ccccc1/C2=C\C#N`, the ED50 in the assay listed under Mus musculus [6] was about 100 mg/kg; in the assay listed under Oryctolagus cuniculus it was 0.014 mg/kg; in the assay filed under Rattus norvegicus [4], 10 mg/kg. In the assay listed under Rattus norvegicus [5], the Relative activity was 0.5.
Turning to `CN1CCN(C2=Nc3ccccc3/C(=C\C#N)c3ccccc32)CC1`, the Relative activity was under 0.2 in the assay filed under Mus musculus [2], 3 in the assay listed under Mus musculus [3] and 0.16 in the assay listed under Rattus norvegicus [5]. Moreover, the ED50 in the assay listed under Oryctolagus cuniculus is about 1 mg/kg; in the assay listed under Rattus norvegicus [4], 32 mg/kg.
In the case of `CN1CCN(C2=Nc3cc(Cl)ccc3Nc3ccccc32)CC1` [CLOZAPINE], the Relative activity in the assay filed under Mus musculus [2], in the assay filed under Mus musculus [3], in the assay filed under Rattus norvegicus [7] and in the assay listed under Rattus norvegicus [5] was 1 each time. Moreover, the ED50 in the assay filed under Oryctolagus cuniculus is 0.028 mg/kg; in the assay listed under Rattus norvegicus [4], 5 mg/kg.

Source of the values: ChEMBL document CHEMBL1123227, “Tricyclic epines. Novel (E)- and (Z)-11H-dibenz[b,e]azepines as potential central nervous system agents. Variation of the basic side chain” (1986).
